Experimental findings from ChEMBL document CHEMBL2086283, “Novel 4-aminoquinoline-pyrimidine based hybrids with improved in vitro and in vivo antimalarial activity” (ACS Med Chem Lett, 2012) are described below.

The test system of data set [1] is Plasmodium falciparum. The data set can be described thus: Antiplasmodial activity against chloroquine-sensitive Plasmodium falciparum D6 infected in red blood cells after 72 hrs by parasitic LDH assay. The format is functional, organism-based. Conditions: D6, 72 h.
Data set [2] has as its system Plasmodium falciparum. The data set can be described thus: Antiplasmodial activity against chloroquine-resistant Plasmodium falciparum W2 infected in red blood cells after 72 hrs by parasitic LDH assay. The format is functional, organism-based. Conditions: W2, 72 h.
Data set [3] is described as follows: Selectivity index, ratio of IC50 for african green monkey Vero cells to IC50 for chloroquine-sensitive Plasmodium falciparum D6. The format is toxicity, cell-based. The conditions noted are these: read-out: Ratio IC50. An outline of the steps: (§1)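 SI is the IC50 for cytotoxicity to Vero cells (monkey kidney fibroblasts) divided by the antimalarial IC50 against the named P. falciparum clone. Cytotoxicity was tested up to 60 μM.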

The nature of data set [4]: Selectivity index, ratio of IC50 for african green monkey Vero cells to IC50 for chloroquine-resistant Plasmodium falciparum W2. It is filed as toxicity, cell-based. The conditions noted are these: read-out: Ratio IC50. In a few lines:
as §1

Data set [5] has as its system Vero. The data set can be described thus: Cytotoxicity against african green monkey Vero cells up to 60 uM after 48 hrs by neutral red assay. The format is cell-based. The conditions noted are these: chlorocebus sabaeus. In a few lines: (§2)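 Mammalian cell cytotoxicity was measured as IC50 in Vero (monkey kidney fibroblasts), LLC-PK11 (pig kidney epithelial) and HepG2 (human hepatoma) cells. The highest concentration tested was 60 μM. Values are the mean of two independent experiments ± SD.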

Data set [6] in a line: Cytotoxicity against pig LLC-PK11 cells up to 60 uM after 48 hrs by neutral red assay. The format is cell-based, Sus scrofa. Conditions: llc-pk11, 48 h. An outline of the steps: as §2
The subject of data set [7] is HepG2. The data set can be described thus: Cytotoxicity against human HepG2 cells up to 60 uM after 48 hrs by neutral red assay. The format is cell-based. Conditions: hepg2, 48 h. In a few lines:
as §2

Data set [8] relates to Vero. The data set can be described thus: Cytotoxicity against african green monkey Vero cells after 48 hrs by neutral red assay. It is filed as cell-based. The conditions noted are these: chlorocebus sabaeus. In a few lines:
as §2

Data set [9] in a line: Cytotoxicity against pig LLC-PK11 cells after 48 hrs by neutral red assay. Conditions: Sus scrofa, LLC-PK11, 48 h. It is filed as cell-based. In a few lines: as §2
Data set [10] deals with HepG2. The data set can be described thus: Cytotoxicity against human HepG2 cells after 48 hrs by neutral red assay. The format is cell-based. The conditions noted are these: HepG2, 48 h. An outline of the steps: as §2
For data set [11], the system named is Plasmodium falciparum. The data set can be described thus: Ratio of chloroquine IC50 to compound IC50 for chloroquine-resistant Plasmodium falciparum W2. The format is functional.
Data set [12] relates to Plasmodium falciparum. The data set can be described thus: Ratio of chloroquine IC50 to compound IC50 for chloroquine-sensitive Plasmodium falciparum D6. The format is functional.
The test system of data set [13] is Plasmodium falciparum. The data set can be described thus: Ratio of artemesin IC50 to compound IC50 for chloroquine-sensitive Plasmodium falciparum D6. It is filed as functional.

The IC50 is the concentration needed to halve the response being measured. `Cc1cc(NCCNc2ccnc3cc(Cl)ccc23)nc(Cl)n1`: the 50% inhibitory concentration (IC50) in the data set on Plasmodium falciparum [1] is 160 nM; with Plasmodium falciparum [2], 500 nM. Besides, the selectivity ratio was over 370 in data set [3] and over 120 in data set [4]. The Activity entry (in the data set on Vero [5]; in data set [6]; with HepG2 [7]) was “Non-toxic” in each case.

Take `Cc1cc(NCCCCCCNc2ccnc3cc(Cl)ccc23)nc(Cl)n1`: the IC50 with Plasmodium falciparum [1] came to 440 nM; in the data set on Plasmodium falciparum [2], 540 nM; in the data set on Vero [8] it was 32.7 µM; in data set [9], 15.8 µM; in the data set with HepG2 [10], 9.1 µM. The selectivity ratio in data set [3] was 74.3; in data set [4], 60.6.

For the compound `Cc1cc(NCCCCNc2ccnc3cc(Cl)ccc23)nc(Cl)n1`, the half-maximal inhibitory concentration (IC50) in the data set on Plasmodium falciparum [1] was determined as 120 nM; in the data set with Plasmodium falciparum [2], 680 nM. Also, the selectivity ratio in data set [3] is over 500; in data set [4], over 88. Also, the Activity entry (in the data set on Vero [5]; in data set [6]; with HepG2 [7]) was “Non-toxic” throughout.

Take `Cc1cc(NCCCNc2ccnc3cc(Cl)ccc23)nc(Cl)n1`: the values for the IC50 with Plasmodium falciparum [1] and in the data set on Plasmodium falciparum [2] were 330 nM and 700 nM, respectively. Also, the selectivity ratio in [3] is over 184; in data set [4] it was over 85. The Activity entry (with Vero [5]; in [6]; in the data set with HepG2 [7]) was “Non-toxic” throughout.

For `Cc1cc(Cl)nc(NCCNc2ccnc3cc(Cl)ccc23)n1`, the IC50 in the data set on Plasmodium falciparum [1] turned out to be 210 nM; in the data set with Plasmodium falciparum [2] it was 810 nM; with Vero [8] it was 43 µM; in data set [9] it was 42.3 µM; with HepG2 [10], 43 µM. Moreover, the selectivity ratio was 205 in [3] and 53.1 in data set [4].

`Cc1cc(Cl)nc(NCCCNc2ccnc3cc(Cl)ccc23)n1`: the figures for the half-inhibitory concentration (IC50) in the data set on Plasmodium falciparum [1] and in the data set with Plasmodium falciparum [2] were 240 nM and 1170 nM, respectively. Further, the selectivity ratio is over 250 in data set [3] and over 51.3 in data set [4]. Besides, the Activity result (in the data set on Vero [5]; in [6]; in the data set with HepG2 [7]) was “Non-toxic” each time.

Take `Cc1cc(NCCCCCCNc2ccnc3cc(Cl)ccc23)nc(N2CCCCC2)n1`: the IC50 was 60 nM in the data set on Plasmodium falciparum [1]; 100 nM with Plasmodium falciparum [2]; 8.8 µM in the data set with Vero [8]; 6.3 µM in [9]; 6.4 µM in the data set on HepG2 [10]. Moreover, the figures for the selectivity ratio in data set [3] and in data set [4] were 146 and 88, respectively.

As for `CCN1CCN(c2nc(C)cc(NCCCCNc3ccnc4cc(Cl)ccc34)n2)CC1`, the half-maximal inhibitory concentration (IC50) is 20 nM in the data set with Plasmodium falciparum [1]; 20 nM in the data set with Plasmodium falciparum [2]; 32.4 µM in the data set on Vero [8]; 10.7 µM in [9]; 15.4 µM in the data set with HepG2 [10]. Besides, in the data set with Plasmodium falciparum [11], the “Ratio IC50” value came out at 6. For the same compound, the selectivity ratio in data set [3] and in [4] was 1620 throughout.

For the compound `Cc1cc(NCCCNc2ccnc3cc(Cl)ccc23)nc(N2CCN(C)CC2)n1`, the IC50 with Plasmodium falciparum [1] is 7 nM; in the data set with Plasmodium falciparum [2] it was 60 nM; in data set [9], 34.6 µM; with HepG2 [10] it was 26.7 µM. In addition, the “Ratio IC50” value is 6 in the data set on Plasmodium falciparum [12], 6 with Plasmodium falciparum [11] and 2 with Plasmodium falciparum [13]. Also, the figures for the selectivity ratio in data set [3] and in data set [4] were over 8570 and over 1000, respectively. The Activity entry in the data set on Vero [5] is reported as “Non-toxic”.

Turning to `Cc1cc(NCCCCNc2ccnc3cc(Cl)ccc23)nc(N2CCN(C)CC2)n1`, the half-inhibitory concentration (IC50) in the data set with Plasmodium falciparum [1] was determined as 20 nM; with Plasmodium falciparum [2], 20 nM; in data set [9], 34.6 µM; with HepG2 [10], 29.5 µM. Also, the “Ratio IC50” value in the data set with Plasmodium falciparum [11] amounted to 6. Moreover, the selectivity ratio in data set [3] and in [4] was over 3000 in each case. Also, the Activity result with Vero [5] is on record as “Non-toxic”.

Turning to `Cc1cc(NCCCNc2ccnc3cc(Cl)ccc23)nc(N2CCCCC2)n1`, the half-inhibitory concentration (IC50) in the data set on Plasmodium falciparum [1] is 20 nM; in the data set with Plasmodium falciparum [2] it was 210 nM. Further, the results for the selectivity ratio in [3] and in data set [4] were over 3000 and over 285, respectively. The Activity result (in the data set on Vero [5]; in [6]; with HepG2 [7]) was “Non-toxic” in each case.

For `Cc1cc(NCCCCNc2ccnc3cc(Cl)ccc23)nc(N2CCCCC2)n1`, the concentration for half-maximal inhibition (IC50) was 20 nM with Plasmodium falciparum [1] and 90 nM with Plasmodium falciparum [2]. For the same compound, the “Ratio IC50” value in the data set with Plasmodium falciparum [11] was determined as 6. Also, the selectivity ratio in data set [3] is over 3000; in data set [4] it was over 666. The Activity entry (with Vero [5]; in data set [6]; in the data set with HepG2 [7]) was “Non-toxic” each time.

As to `Cc1cc(NCCNc2ccnc3cc(Cl)ccc23)nc(N2CCOCC2)n1`, the IC50 with Plasmodium falciparum [1] was found to be 20 nM; in the data set with Plasmodium falciparum [2] it was 140 nM. The selectivity ratio in data set [3] was over 3000; in data set [4], over 444. Also, the Activity entry (in the data set on Vero [5]; in [6]; with HepG2 [7]) was “Non-toxic” in each case.

With `Cc1cc(NCCCCCCNc2ccnc3cc(Cl)ccc23)nc(N2CCN(C)CC2)n1`, the IC50 in the data set on Plasmodium falciparum [1] turned out to be 7 nM; in the data set on Plasmodium falciparum [2], 16 nM; in the data set with Vero [8], 10.4 µM; in [9], 7.2 µM; in the data set on HepG2 [10], 6.3 µM. The entries for the “Ratio IC50” value in the data set with Plasmodium falciparum [12], in the data set on Plasmodium falciparum [11] and with Plasmodium falciparum [13] were 6, 6 and 2, respectively. In addition, the selectivity ratio in data set [3] came to 1480; in data set [4] it was 650.

For `Cc1cc(Cl)nc(NCCCCCCNc2ccnc3cc(Cl)ccc23)n1`, the IC50 was found to be 140 nM in the data set on Plasmodium falciparum [1]; 580 nM in the data set with Plasmodium falciparum [2]; 49.4 µM in the data set on Vero [8]; 24 µM in [9]; 8.1 µM in the data set on HepG2 [10]. Further, the selectivity ratio in [3] turned out to be 353; in [4], 85.2.

Take `C[C@@H]1CC[C@H]2[C@@H](C)C(=O)O[C@@H]3O[C@@]4(C)CC[C@@H]1[C@]32OO4` [ARTEMISININ]: the Activity result (with Vero [5]; in data set [6]; with HepG2 [7]) was “Non-toxic” throughout.

As to `Cc1cc(NCCCNc2ccnc3cc(Cl)ccc23)nc(N2CCOCC2)n1`, the half-maximal inhibitory concentration (IC50) in the data set on Plasmodium falciparum [1] was determined as 20 nM; with Plasmodium falciparum [2], 50 nM; in data set [9] it was 35.7 µM; in the data set with HepG2 [10], 26.2 µM. Moreover, in the data set on Plasmodium falciparum [11], the “Ratio IC50” value was 6. Moreover, the figures for the selectivity ratio in [3] and in data set [4] were over 3000 and over 1200, respectively. Moreover, the Activity result in the data set with Vero [5] is listed as “Non-toxic”.

On to `Cc1cc(Cl)nc(NCCCCNc2ccnc3cc(Cl)ccc23)n1`, for which the half-inhibitory concentration (IC50) with Plasmodium falciparum [1] came to 170 nM; with Plasmodium falciparum [2], 640 nM; in the data set on HepG2 [10], 46.4 µM. For the same compound, the selectivity ratio in data set [3] is over 353; in [4] it was over 94. Further, the Activity entry (in the data set on Vero [5]; in data set [6]) was “Non-toxic” throughout.

Consider `COc1cccc2c1C(=O)c1c(O)c3c(c(O)c1C2=O)C[C@@](O)(C(=O)CO)C[C@@H]3O[C@H]1C[C@H](N)[C@H](O)[C@H](C)O1` [DOXORUBICIN], for which the IC50 in the data set on Vero [8] turned out to be 8.6 µM; in data set [9], 1.05 µM; in the data set with HepG2 [10] it was 1 µM.

With `Cc1cc(NCCCCCCNc2ccnc3cc(Cl)ccc23)nc(N2CCOCC2)n1`, the half-maximal inhibitory concentration (IC50) with Plasmodium falciparum [1] came to 30 nM; in the data set on Plasmodium falciparum [2], 140 nM; in the data set on Vero [8], 15.1 µM; in data set [9], 11.1 µM; in the data set with HepG2 [10], 6.4 µM. In addition, the selectivity ratio in data set [3] was found to be 503; in data set [4] it was 107.
